# Experimental data: ChEMBL document CHEMBL1154901, “Quassidines A-D, bis-beta-carboline alkaloids from the stems of Picrasma quassioides” (J Nat Prod, 2010)
# Experiments:
# [1] = system: RAW264.7; assay: Antiinflammatory activity in mouse RAW264.7 cells assessed as inhibition of LPS-induced TNFalpha production by ELISA; type: functional, cell-based
# In short: (§1)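 RAW 264.7 cells in RPMI 1640, seeded at 5 × 10^5 cells/mL and cultured 1 h. Compound in DMSO was co-added with LPS (final 1 µg/mL). After 6 h culture, supernatant TNF-α and IL-6 were quantified with mouse ELISA kits. LPS-only and DMSO-only (no LPS) wells served as references.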
# [2] = system: RAW264.7; assay: Cytotoxicity against mouse RAW264.7 cells after 24 hrs by MTT assay; type: cell-based; details: raw264.7, 24 h
# In short: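 RAW 264.7 macrophages seeded at 5 × 10^5 cells/mL in RPMI 1640 with 10% FBS. Compound in DMSO was added with LPS 1 µg/mL. Viability was read by MTT mitochondrial reduction colorimetric assay after 24 h exposure.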
# [3] = system: RAW264.7; assay: Antiinflammatory activity in mouse RAW264.7 cells assessed as inhibition of LPS-induced IL-6 production by ELISA; type: functional, cell-based; in short: as §1
# [4] = system: RAW264.7; assay: Antiinflammatory activity in mouse RAW264.7 assessed as inhibition LPS-induced nitric oxide production cells after 24 hrs; type: functional, cell-based; details: RAW264.7, 24 h
# In short: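 RAW 264.7 cells in RPMI 1640 with 10% heat-inactivated FBS, seeded at 5 × 10^5 cells/mL and cultured 1 h. Compound in DMSO was added at various concentrations together with LPS (final 1 µg/mL), then incubated 24 h. Supernatant nitrite was measured with Griess reagent (1% sulfanilamide in 5% H3PO4 plus 0.1% naphthylethylene diamine) at 540 nm. Inhibitory rate versus LPS-only wells.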
SMILES,IC50 [1],IC50 [3],IC50 [4],Activity [2]
C[C@]12CCC(=O)C=C1CC[C@@H]1[C@@H]2[C@@H](O)C[C@@]2(C)[C@H]1CC[C@]2(O)C(=O)CO [HYDROCORTISONE],85.6 µM,,,
COc1cnc(CCC(O)c2nccc3c2[nH]c2ccccc23)c2[nH]c3ccccc3c12 (configuration not stated) [QUASSIDINE C],,,,Toxic
COc1cccc2c1[nH]c1c(CCC(O)c3nccc4c3[nH]c3ccccc34)ncc(OC)c12 (configuration not stated) [QUASSIDINE B],,,,Toxic
COc1cccc2c1[nH]c1c(CCC(OC)C(=O)c3nccc4c3[nH]c3ccccc34)ncc(OC)c12 (configuration not stated) [PICRASIDINE C],> 100 µM,> 100 µM,89.9 µM,

# Continued, in another order:
IC50 [1],IC50 [3],IC50 [4],SMILES,Activity [2]
88.4 µM,> 100 µM,89.4 µM,COc1cccc2c1[nH]c1c([C@@H]3CC[C@H]3c3ncc(OC)c4c3[nH]c3ccccc34)ncc(OC)c12 [QUASSIDINE A],
> 100 µM,> 100 µM,> 100 µM,COc1cccc2c1[nH]c1c(CCC(OC)c3nccc4c3[nH]c3ccccc34)ncc(OC)c12 (configuration not stated) [QUASSIDINE D],
